Key:
[1] = biological target: Adrenergic receptors; alpha-1 A & B (Homo sapiens) (UniProt P35348+P35368); experiment: Relative binding affinity for alpha-1b and alpha-1a adrenergic receptors; assay type: protein assay
[2] = biological target: T1, Alpha-1D adrenergic receptor (Homo sapiens, UniProt P25100); experiment: Displacement of [125I]HEAT from human Alpha-1D adrenergic receptor
T1 sequence (P25100 whole entry): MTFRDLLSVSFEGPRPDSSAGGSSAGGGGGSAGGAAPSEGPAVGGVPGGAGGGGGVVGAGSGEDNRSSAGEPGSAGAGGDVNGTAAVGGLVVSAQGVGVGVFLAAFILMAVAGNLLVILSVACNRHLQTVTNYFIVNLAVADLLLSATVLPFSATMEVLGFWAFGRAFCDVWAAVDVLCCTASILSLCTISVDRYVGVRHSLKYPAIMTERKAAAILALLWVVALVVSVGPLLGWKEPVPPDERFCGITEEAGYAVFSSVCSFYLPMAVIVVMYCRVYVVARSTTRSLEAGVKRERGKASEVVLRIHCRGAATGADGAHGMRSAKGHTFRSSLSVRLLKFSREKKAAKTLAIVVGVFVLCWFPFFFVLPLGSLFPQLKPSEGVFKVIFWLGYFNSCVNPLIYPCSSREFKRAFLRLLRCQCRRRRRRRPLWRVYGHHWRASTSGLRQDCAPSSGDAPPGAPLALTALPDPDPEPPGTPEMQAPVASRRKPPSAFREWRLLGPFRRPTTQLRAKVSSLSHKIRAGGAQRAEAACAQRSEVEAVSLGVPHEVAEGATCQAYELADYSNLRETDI
Procedure, shortened: (§1)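 Radioligand competition binding against 125I-HEAT ((±)-β-([125I]-3-iodo-4-hydroxyphenyl)ethylaminomethyl-tetralone), with COS cells as the receptor source. Ki values are derived from displacement and reported as means of three experiments.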

[3] = biological target: Alpha adrenergic receptor (1a and 1d) (Homo sapiens) (UniProt P35348+P25100); experiment: Relative binding affinity for alpha-1d and Alpha-1A adrenergic receptors; assay type: protein assay
[4] = biological target: T2, Alpha-1B adrenergic receptor (Homo sapiens, UniProt P35368); experiment: Displacement of [125I]-HEAT from human Alpha-1B adrenergic receptor; procedure, shortened: as §1
T2 sequence (P35368 whole entry): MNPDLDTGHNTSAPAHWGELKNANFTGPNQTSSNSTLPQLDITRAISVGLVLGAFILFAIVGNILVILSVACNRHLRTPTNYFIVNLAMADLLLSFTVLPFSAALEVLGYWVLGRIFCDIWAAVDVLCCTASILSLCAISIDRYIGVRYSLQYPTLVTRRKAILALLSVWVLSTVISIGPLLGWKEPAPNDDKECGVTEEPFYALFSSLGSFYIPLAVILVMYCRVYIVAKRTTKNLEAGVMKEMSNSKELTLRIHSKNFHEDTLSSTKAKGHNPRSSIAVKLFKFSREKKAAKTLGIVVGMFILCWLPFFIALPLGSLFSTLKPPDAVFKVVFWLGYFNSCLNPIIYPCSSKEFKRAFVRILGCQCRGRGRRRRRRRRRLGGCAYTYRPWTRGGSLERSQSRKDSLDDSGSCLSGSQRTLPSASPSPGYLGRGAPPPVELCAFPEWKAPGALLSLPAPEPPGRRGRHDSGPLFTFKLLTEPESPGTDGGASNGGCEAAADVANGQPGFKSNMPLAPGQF

[5] = biological target: T3, Alpha-1A adrenergic receptor (Homo sapiens, UniProt P35348); experiment: Displacement of [125I]HEAT from human Alpha-1A adrenergic receptor; procedure, shortened: as §1
T3 sequence (P35348 whole entry): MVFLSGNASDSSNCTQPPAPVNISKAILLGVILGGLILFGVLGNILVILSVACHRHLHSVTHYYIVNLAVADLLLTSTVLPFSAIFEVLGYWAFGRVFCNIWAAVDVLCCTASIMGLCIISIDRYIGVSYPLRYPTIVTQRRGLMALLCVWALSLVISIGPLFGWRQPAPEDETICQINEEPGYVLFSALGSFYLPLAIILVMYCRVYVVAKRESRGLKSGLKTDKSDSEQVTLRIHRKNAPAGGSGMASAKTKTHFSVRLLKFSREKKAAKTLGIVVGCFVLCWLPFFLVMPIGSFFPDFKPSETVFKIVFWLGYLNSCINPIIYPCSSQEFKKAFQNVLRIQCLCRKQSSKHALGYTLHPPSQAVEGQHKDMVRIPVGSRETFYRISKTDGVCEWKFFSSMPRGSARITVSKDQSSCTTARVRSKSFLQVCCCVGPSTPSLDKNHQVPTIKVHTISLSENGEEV

Ki ratio [1] | Ki [2] | Ki ratio [3] | Ki [4] | Ki [5] | SMILES
> 2.2 | > 5000 nM | > 2.2 | > 5000 nM | 2320 nM | CC(C)Oc1ccccc1N1CCN(Cc2nc(CN3CCCCC3=O)co2)CC1
> 58 | 285 nM | 3.3 | > 5000 nM | 86 nM | O=C1CCCCCN1Cc1cc(CN2CCN(c3ccccc3Oc3ccccc3)CC2)on1
> 16.8 | 1110 nM | 3.7 | > 5000 nM | 297 nM | CC(C)Oc1ccccc1N1CCN(Cc2nc(CN3C(=O)c4ccccc4C3=O)co2)CC1
> 61 | 4140 nM | 50 | > 5000 nM | 82 nM | CC(C)Oc1ccccc1N1CCN(Cc2nc(CN3C(=O)CC4(CCCC4)CC3=O)co2)CC1
> 1.4 | > 5000 nM | > 1.4 | > 5000 nM | 3470 nM | CC(C)Oc1ccccc1N1CCN(Cc2nc(CN3CCCCCC3=O)co2)CC1
> 595 | 1440 nM | 174 | > 5000 nM | 8.4 nM | CC(C)Oc1ccccc1N1CCN(Cc2cc(CN3CCCCC3=O)no2)CC1
147 | 170 nM | 11.3 | 2200 nM | 15 nM | O=C1CCCCN1Cc1cc(CN2CCN(c3ccccc3Oc3ccccc3)CC2)on1
> 170 | 34.5 nM | 1.2 | > 5000 nM | 28 nM | O=C1CCCN1Cc1cc(CN2CCN(c3ccccc3Oc3ccccc3)CC2)on1
1450 | 39.5 nM | 33 | 1740 nM | 1.2 nM | CC(C)Oc1ccccc1N1CCN(Cc2nc(CN3CCCCC3=O)cs2)CC1
2720 | 65.5 nM | 60 | 2990 nM | 1.1 nM | CC(C)Oc1ccccc1N1CCN(Cc2cc(CN3CCCC3=O)no2)CC1
> 3.8 | > 5000 nM | > 3.8 | > 5000 nM | 1300 nM | CC(C)Oc1ccccc1N1CCN(Cc2nc(CN3CCCC3=O)co2)CC1
4520 | 105 nM | 112 | 4250 nM | 0.9 nM | CC(C)Oc1ccccc1N1CCN(Cc2nc(CN3CCCC3=O)cs2)CC1
2.5 | 3060 nM | 2 | 3720 nM | 1500 nM | OCc1cc(CN2CCN(c3ccccc3Oc3ccccc3)CC2)on1

Source: ChEMBL document CHEMBL1134906, “Arylpiperazine substituted heterocycles as selective alpha(1a) adrenergic antagonists” (Bioorg Med Chem Lett, 2002)
